Bioassay records from PubChem.
DNA FID counter: counter-screen for HCV NS3 helicase inhibitors: DNA intercalator displacement; DNA fluorescent intercalator displacement, fluorescence; inhibition, % at 7.9 µM; 290,000 tested, 0.17% active; AID 1845; in the data active = inhibition above about 37%;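 note: 0% = vehicle and 100% = reference compound; higher means more ethidium bromide displaced from hairpin DNA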
PP5 primary: PP5 (human) phosphatase inhibition; P53041; purified PP5c, OMFP substrate fluorescence; inhibition, % at 6.7 µM; 320,000 tested, 0.18% active; AID 1987;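 active = inhibition above the campaign's mean inhibition across all tested compounds plus 3 SD, cut at about 9.5% in these data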;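 note: 0% = DMSO only and 100% = 100 µM cantharidin control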
HIF act: HIF pathway transcriptional activation; U2OS HRE-luciferase reporter, luminescence; normalized: DMSO 0%, desferrioxamine 100%; activation, % at 7.5 µM (by protocol); 300,000 tested, 0.32% active;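 active = mean activation of at least 10% of the iron chelator positive control signal, with at least half of replicates also reaching 10%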
NS3 helicase inh: blocks Hepatitis C virus NS3 helicase unwinding; inhibition, % at 10.9 µM; NS3 helicase DNA unwinding, Cy5 molecular beacon fluorescence; 290,000 tested, 0.56% active;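 active = inhibition above the mean of all tested compounds plus 3 SD, set per campaign, cut at about 35% in these data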;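 note: 0% = DMSO wells and 100% = thioflavine S control wells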
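Measured by: Cy5 fluorescence, 0 and 60 min reads / Assay system: NS3 helicase fragment of HCV / Control set: low DMSO, high thioflavine S at 110 µM / Times: 1 h reaction at 25 °C, ATP-initiated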
PP1 inh: PP1-alpha (human) inhibition in PP5 counter-screen; P62136; purified PP1alpha, OMFP fluorescence; inhibition, % at 6.7 µM; 320,000 tested, 0.9% active; AID 2235;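 active = inhibition above the mean inhibition of all tested compounds plus 3 SD, computed separately for each screening campaign, cut at about 15% in these data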
Target sequence (P62136 whole entry, looked up): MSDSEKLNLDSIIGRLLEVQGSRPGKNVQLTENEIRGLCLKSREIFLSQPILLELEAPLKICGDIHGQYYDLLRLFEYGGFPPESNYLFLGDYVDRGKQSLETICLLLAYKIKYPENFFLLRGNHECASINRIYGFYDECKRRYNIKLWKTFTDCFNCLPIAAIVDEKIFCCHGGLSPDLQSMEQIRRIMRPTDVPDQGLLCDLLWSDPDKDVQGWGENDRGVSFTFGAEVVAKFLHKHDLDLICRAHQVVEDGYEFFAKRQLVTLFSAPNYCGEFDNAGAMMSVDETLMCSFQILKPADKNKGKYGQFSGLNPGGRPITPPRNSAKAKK
* = called active by the depositor; x = not tested or not shown. An excerpt weighted towards active compounds, which were near 1.9% of everything screened.

SMILES | DNA FID counter | PP5 primary | HIF act | NS3 helicase inh | PP1 inh
COc1cccc(C2Nc3ccc4ccccc4c3C3=C2C(=O)CCC3)c1O (stereo not given) | -15 | 0 | 0 | 15 | 15
Cc1cc(C)c2c(=O)[nH]c(SCC(=O)N(C)C)nc2n1 | 75* | 1 | 0 | -5 | 3
COc1ccc(-c2nnc(SCC(=O)c3ccc(O)cc3O)o2)cc1 | -12 | 2 | 0 | -2 | 4
COc1ccc(-c2cc(C(=O)N(C)CC(=O)Nc3cccc(F)c3)c3ccccc3n2)cc1 | x | 3 | 2 | x | -2
CCCCC1=NN(C(=O)c2ccncc2)C(O)(C(F)(F)F)C1 (stereo not given) | -11 | 4 | 0 | 0 | -3
Cc1ccsc1/C=C1\SC(N2CC(C)OC(C)C2)=NC1=O (stereo not given) | -16 | 1 | 0 | -2 | -1
CCOC(=O)N1CCC(Nc2c(-c3ccccc3)c(=O)c2=O)CC1 | -16 | 1 | 13* | 9 | -1
Cc1nc2c(C(=O)NCc3ccccc3)c[nH]n2c(=O)c1Cl | -25 | -1 | 0 | 2 | 2
COc1cccc(/C=N/NC(=O)c2c(C)nc3ccc(Br)cn23)c1O | -7 | 0 | 32* | 7 | 6
COc1cc(-c2nc3cc(C)ccn3c2NC2CCCCC2)ccc1-c1ccc(C(C)=O)cc1 | x | 2 | -4 | x | 18*
Cc1oc(S(=O)(=O)N2CCOCC2)cc1C(=O)Nc1ccc(Cl)cc1 | -6 | -1 | 0 | 3 | -4
O=C(Cn1cc[n+](Cc2ccccc2)c1)c1ccc([N+](=O)[O-])cc1 | 44* | 2 | 0 | -71 | 6
Cc1sc(NC(=O)c2sc3nc4c(C)cccc4cc3c2N)c(C#N)c1C | 7 | 0 | 0 | 28 | 17*
O=[N+]([O-])c1ccc(O)c(/C=N/Nc2ccc(Cl)nn2)c1 | 1 | 1 | 64* | -3 | -3
Cc1ccc(C(C(=O)NC2CCCCC2)N2CCCC2)cc1 (stereo not given) | 3 | 0 | -16 | -3 | 17*
CCCCOC(=O)c1ccc(NC(=S)NC(=O)c2c(Br)c(C)nn2C)cc1 | -1 | 0 | 41* | -4 | 0
O=C(NCc1ccccc1)c1onc(CSc2ccccc2)c1C(=O)NCC1CC1 | x | 6 | -1 | x | 16*
O=C1N=c2ccccc2=C1c1sc(Nc2cccc(O)c2)nc1O | 39* | 1 | 2 | -11 | 1
Cc1cccn2c(=O)c3cc(C(=O)NC4CCCC4)c(=N)n(CCCN4CCOCC4)c3nc12 | 41* | 2 | 2 | 8 | -4
Cc1ccnc(SCc2ccc(C(=O)O)cc2)n1 | -5 | -1 | -8 | 1 | 2
COc1ccccc1/C=C(/CC(=O)NCc1ccc(F)cc1)c1nc2ccccc2s1 | -22 | -4 | 0 | 2 | 16*
O=C(Nc1nc(-c2ccccn2)cs1)c1ccco1 | -7 | 0 | 3 | 10 | 16*
COc1ccc(C(CC(=O)Nc2ccccc2OC)n2cccc2)cc1 (stereo not given) | -12 | 3 | 152* | -3 | 3
COCCn1c(=NC(=O)c2ccc(S(=O)(=O)N3CCCc4ccccc43)cc2)sc2cc(S(C)(=O)=O)ccc21 | 4 | 3 | 105* | -4 | -4
CN(C)CCCN(C(=O)c1ccc(S(=O)(=O)N2CCCCC2)cc1)c1nc2cc3c(cc2s1)OCO3 | 38* | 3 | 0 | -43 | 3
SMILES | DNA FID counter | PP5 primary | HIF act | NS3 helicase inh | PP1 inh
Cc1ccc(OCc2nnc(SCC(=O)Nc3cccc4ccccc34)n2-c2ccccc2)cc1 | -25 | 8 | 0 | -23 | 15*
Cc1cccc(N2CCN(C(=O)c3ccccc3SCC(=O)N3CCCC3)CC2)c1C | x | 0 | x | x | -1
CCOC(=O)C1=C(CSc2nc3ccccc3s2)NC(=O)NC1c1ccc(OC)cc1 (stereo not given) | -31 | 4 | 0 | -28 | 11
CC(C)NCCCCOc1ccccc1-c1ccccc1 | 8 | 1 | 0 | -24 | -2
C/C(=N\NC(=O)c1cc(-c2cccnc2)nc2ccccc12)c1ccccc1O | -9 | 1 | 18* | 6 | -2
COc1cc(C(=O)Nc2sc(C)c(C)c2C(=O)O)cc(OC)c1OC | -11 | -10 | 165* | -8 | 0
COc1ccccc1NC(=O)C1CCCN1C(=O)Nc1ccc(F)cc1 (stereo not given) | -4 | -3 | -30 | 6 | -3
COc1ccc(C2C(C#N)=C3NC(=O)c4c(sc5c4CCCCC5)N3C3=C2C(=O)CC(C)(C)C3)cc1 (stereo not given) | -22 | 1 | 0 | 24 | 16*
O=C(O)c1nn(-c2ccccc2)ccc1=O | 0 | 3 | -1 | 0 | -2
CO/N=C/NC(=O)c1c(OC)ccnc1Oc1ccc(F)cc1 | 71* | 1 | 0 | 10 | -5
C#CCOCCOCCOCCNc1nc(N2CCN(C(=O)CCCCCCCCCCNC(=O)[C@H]([C@@H](C)CC)n3cc(CCCCCN)nn3)CC2)nc(N2CCN(C(=O)CCCCCCCCCCNC(=O)[C@@H]([C@H](C)CC)n3cc(CCCCCN)nn3)CC2)n1 | x | 3 | x | x | 64*
Cn1c(N)c(C(=O)COC(=O)c2cc(-c3ccco3)nc3ccccc23)c(=O)n(Cc2ccccc2)c1=O | -18 | 3 | 1 | 12 | 30*
O=C(N/N=C/c1cc2c(cc1Cl)OCO2)c1cccc(Br)c1 | -10 | 0 | 3 | -11 | 0
Nc1cccc2nc3ccccc3cc12 | 45* | 4 | 0 | 24 | -1
Cc1nc(=O)c(-c2ccccc2)c(C)n1-c1cccc(/C=C/C(=O)O)c1 | -5 | 0 | -10 | 5 | -3
Cc1cc(C)nc(N/N=C/c2cc(Br)ccc2O)n1 | -6 | 1 | 34* | -8 | 2
Cc1ccc(/C=C2/SC(=S)N(C3CCCCC3)C2=O)o1 | -22 | -1 | 1 | 27 | 3
COc1ccc(OC)c(C2C(C(=O)c3ccc(C)o3)=C(O)C(=O)N2c2cc(C)on2)c1 (stereo not given) | -47 | -1 | -1 | 10 | 1
CCn1cc(C(=O)NCCCN(C)C)c(=O)c2cc(F)c(N3CCN(C)CC3)cc21 | 68* | 0 | 1 | 18 | 0
O=C(COc1ccc(F)cc1)Nc1cc(S(=O)(=O)N2CCCCC2)ccc1N1CCCCC1 | x | 0 | -1 | x | 16*
Oc1ccc2ccccc2c1-c1sc(Nc2ccccc2)n[n+]1-c1ccc(F)cc1 | -4 | 2 | 0 | -11 | 3
COc1cccc(/C=N\NC(=O)c2ccc(Cn3cc(Br)c([N+](=O)[O-])n3)o2)c1O | -4 | 2 | 18* | -38 | 15
O=C(CN1CCCC1)N/N=C/c1c(O)ccc2ccccc12 | 1 | 0 | 28* | 14 | 0
Nc1ccc(-c2n[nH]c(=O)c3ccccc23)cc1N | -18 | 8 | -1 | 5 | 9
Nc1c2c(=O)oc(-c3ccccc3)cc2nn1-c1ccccc1 | -5 | 4 | 5 | 6 | -2
O=c1c2ccccc2nc(N/N=C/c2c(O)ccc3ccccc23)n1O | -5 | 4 | 15* | 15 | 18*
